Results reported in ChEMBL document CHEMBL4118033, “Total Synthesis, Configuration Assignment, and Cytotoxic Activity Evaluation of Protulactone A” (J Nat Prod, 2017).
Activity calls are given as the source filed them.

Legend:
Assay type in all cases: functional, cell-based
HCC 2998 = experiment: Antiproliferative activity against human HCC2998 cells at 10 uM incubated for 48 hrs by sulforhodamine B assay
Procedure, shortened: (§1)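 Run by the NCI Developmental Therapeutics Program (Division of Cancer Treatment and Diagnosis) as part of the NCI60 human tumour cell line panel screen. Each compound was tested at a single dose of 10 μM. Results are reported as one-dose mean graphs.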

DU-145 = experiment: Antiproliferative activity against human DU145 cells at 10 uM incubated for 48 hrs by sulforhodamine B assay; procedure, shortened: as §1
HOP-62 = experiment: Antiproliferative activity against human HOP62 cells at 10 uM incubated for 48 hrs by sulforhodamine B assay; procedure, shortened: as §1
CCRF-CEM = experiment: Antiproliferative activity against human CCRF-CEM cells at 10 uM incubated for 48 hrs by sulforhodamine B assay; procedure, shortened: as §1
OVCAR-4 = experiment: Antiproliferative activity against human OVCAR4 cells at 10 uM incubated for 48 hrs by sulforhodamine B assay; procedure, shortened: as §1
RXF 393 = experiment: Antiproliferative activity against human RXF393 cells at 10 uM incubated for 48 hrs by sulforhodamine B assay; procedure, shortened: as §1
Malme-3M = experiment: Antiproliferative activity against human MALME-3M cells at 10 uM incubated for 48 hrs by sulforhodamine B assay; procedure, shortened: as §1
K562 = experiment: Antiproliferative activity against human K562 cells at 10 uM incubated for 48 hrs by sulforhodamine B assay; procedure, shortened: as §1
MCF7 = experiment: Antiproliferative activity against human MCF7 cells at 10 uM incubated for 48 hrs by sulforhodamine B assay; procedure, shortened: as §1
NCI-H23 = experiment: Antiproliferative activity against human NCI-H23 cells at 10 uM incubated for 48 hrs by sulforhodamine B assay; procedure, shortened: as §1
NCI/ADR-RES = experiment: Antiproliferative activity against human NCI/ADR-RES cells at 10 uM incubated for 48 hrs by sulforhodamine B assay; procedure, shortened: as §1
KM12 = experiment: Antiproliferative activity against human KM12 cells at 10 uM incubated for 48 hrs by sulforhodamine B assay; procedure, shortened: as §1
SK-OV-3 = experiment: Antiproliferative activity against human SKOV3 cells at 10 uM incubated for 48 hrs by sulforhodamine B assay; procedure, shortened: as §1
SN12C = experiment: Antiproliferative activity against human SN12C cells at 10 uM incubated for 48 hrs by sulforhodamine B assay; procedure, shortened: as §1
UACC-62 = experiment: Antiproliferative activity against human UACC62 cells at 10 uM incubated for 48 hrs by sulforhodamine B assay
Procedure, shortened: (§2)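 Run by the NCI Developmental Therapeutics Program (Division of Cancer Treatment and Diagnosis) as part of the NCI60 human tumour cell line panel. Each compound was tested in vitro at a single dose of 10 μM, and the data are reported as one-dose mean graphs across the panel.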

MDA-MB-435 = experiment: Antiproliferative activity against human MDA-MB-435 cells at 10 uM incubated for 48 hrs by sulforhodamine B assay; procedure, shortened: as §1
HOP-92 = experiment: Antiproliferative activity against human HOP92 cells at 10 uM incubated for 48 hrs by sulforhodamine B assay; procedure, shortened: as §1
SNB-19 = experiment: Antiproliferative activity against human SNB19 cells at 10 uM incubated for 48 hrs by sulforhodamine B assay; procedure, shortened: as §1
T47D = experiment: Antiproliferative activity against human T47D cells at 10 uM incubated for 48 hrs by sulforhodamine B assay; procedure, shortened: as §2
ACHN = experiment: Antiproliferative activity against human ACHN cells at 10 uM incubated for 48 hrs by sulforhodamine B assay; procedure, shortened: as §1
SNB-75 = experiment: Antiproliferative activity against human SNB75 cells at 10 uM incubated for 48 hrs by sulforhodamine B assay; procedure, shortened: as §2
COLO 205 = experiment: Antiproliferative activity against human COLO205 cells at 10 uM incubated for 48 hrs by sulforhodamine B assay; procedure, shortened: as §1
SF-295 = experiment: Antiproliferative activity against human SF295 cells at 10 uM incubated for 48 hrs by sulforhodamine B assay; procedure, shortened: as §1
CAKI-1 = experiment: Antiproliferative activity against human Caki1 cells at 10 uM incubated for 48 hrs by sulforhodamine B assay; procedure, shortened: as §1
SW-620 = experiment: Antiproliferative activity against human SW620 cells at 10 uM incubated for 48 hrs by sulforhodamine B assay; procedure, shortened: as §2
NCI-H460 = experiment: Antiproliferative activity against human NCI-H460 cells at 10 uM incubated for 48 hrs by sulforhodamine B assay; procedure, shortened: as §1
MDA-MB-468 = experiment: Antiproliferative activity against human MDA-MB-468 cells at 10 uM incubated for 48 hrs by sulforhodamine B assay; procedure, shortened: as §1
RPMI-8226 = experiment: Antiproliferative activity against human RPMI8226 cells at 10 uM incubated for 48 hrs by sulforhodamine B assay; procedure, shortened: as §1
HL-60(TB) = experiment: Antiproliferative activity against human HL-60(TB) cells at 10 uM incubated for 48 hrs by sulforhodamine B assay
Procedure, shortened: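 Tested within the NCI60 cancer cell line panel screen run by the Developmental Therapeutics Program (Division of Cancer Treatment and Diagnosis, National Cancer Institute). Each stereoisomer was given at a single dose of 10 μM. Results are reported as one-dose mean graphs.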

HCT-116 = experiment: Antiproliferative activity against human HCT116 cells at 10 uM incubated for 48 hrs by sulforhodamine B assay; procedure, shortened: as §1
PC-3 = experiment: Antiproliferative activity against human PC3 cells at 10 uM incubated for 48 hrs by sulforhodamine B assay; procedure, shortened: as §1
SK-MEL-2 = experiment: Antiproliferative activity against human SK-MEL-2 cells at 10 uM incubated for 48 hrs by sulforhodamine B assay; procedure, shortened: as §1
LOX IMVI = experiment: Antiproliferative activity against human LOXIMVI cells at 10 uM incubated for 48 hrs by sulforhodamine B assay; procedure, shortened: as §1
NCI-H226 = experiment: Antiproliferative activity against human NCI-H226 cells at 10 uM incubated for 48 hrs by sulforhodamine B assay; procedure, shortened: as §1
HT-29 = experiment: Antiproliferative activity against human HT-29 cells at 10 uM incubated for 48 hrs by sulforhodamine B assay; procedure, shortened: as §1
SF-268 = experiment: Antiproliferative activity against human SF268 cells at 10 uM incubated for 48 hrs by sulforhodamine B assay; procedure, shortened: as §1
SF-539 = experiment: Antiproliferative activity against human SF539 cells at 10 uM incubated for 48 hrs by sulforhodamine B assay; procedure, shortened: as §1
U-251 = experiment: Antiproliferative activity against human U251 cells at 10 uM incubated for 48 hrs by sulforhodamine B assay; procedure, shortened: as §2
NCI-H322M = experiment: Antiproliferative activity against human NCI-H322M cells at 10 uM incubated for 48 hrs by sulforhodamine B assay; procedure, shortened: as §1
A498 = experiment: Antiproliferative activity against human A498 cells at 10 uM incubated for 48 hrs by sulforhodamine B assay; procedure, shortened: as §1
OVCAR-8 = experiment: Antiproliferative activity against human OVCAR8 cells at 10 uM incubated for 48 hrs by sulforhodamine B assay; procedure, shortened: as §1
IGROV-1 = experiment: Antiproliferative activity against human IGROV1 cells at 10 uM incubated for 48 hrs by sulforhodamine B assay; procedure, shortened: as §1
OVCAR-5 = experiment: Antiproliferative activity against human OVCAR5 cells at 10 uM incubated for 48 hrs by sulforhodamine B assay; procedure, shortened: as §1
SK-MEL-28 = experiment: Antiproliferative activity against human SK-MEL-28 cells at 10 uM incubated for 48 hrs by sulforhodamine B assay; procedure, shortened: as §1

Measured: Activity

O=C1C[C@H]2O[C@H]([C@H](O)c3ccccc3)[C@H](O)[C@H]2O1
active: HCC 2998 | DU-145 | HOP-62 | CCRF-CEM | OVCAR-4 | RXF 393 | Malme-3M | K562 | MCF7 | NCI-H23 | NCI/ADR-RES | KM12 | SK-OV-3 | SN12C | UACC-62 | MDA-MB-435 | HOP-92 | SNB-19 | T47D | ACHN | SNB-75 | COLO 205 | SF-295 | CAKI-1 | SW-620 | NCI-H460 | MDA-MB-468 | RPMI-8226 | HL-60(TB) | HCT-116 | PC-3 | SK-MEL-2 | LOX IMVI | NCI-H226 | HT-29 | SF-268 | SF-539 | U-251 | NCI-H322M | A498 | OVCAR-8 | IGROV-1 | OVCAR-5 | SK-MEL-28

O=C1C[C@H]2O[C@H]([C@@H](O)c3ccccc3)[C@H](O)[C@H]2O1
active: HCC 2998 | DU-145 | HOP-62 | CCRF-CEM | OVCAR-4 | RXF 393 | Malme-3M | K562 | MCF7 | NCI-H23 | NCI/ADR-RES | KM12 | SK-OV-3 | SN12C | UACC-62 | MDA-MB-435 | HOP-92 | SNB-19 | T47D | ACHN | SNB-75 | COLO 205 | SF-295 | CAKI-1 | SW-620 | NCI-H460 | MDA-MB-468 | RPMI-8226 | HL-60(TB) | HCT-116 | PC-3 | SK-MEL-2 | LOX IMVI | NCI-H226 | HT-29 | SF-268 | SF-539 | U-251 | NCI-H322M | A498 | OVCAR-8 | IGROV-1 | OVCAR-5 | SK-MEL-28

O=C(/C=C/c1ccccc1)O[C@H](c1ccccc1)[C@@H]1O[C@@H]2CC(=O)O[C@@H]2[C@H]1O
active: HCC 2998 | DU-145 | HOP-62 | CCRF-CEM | OVCAR-4 | RXF 393 | Malme-3M | K562 | MCF7 | NCI-H23 | NCI/ADR-RES | KM12 | SK-OV-3 | SN12C | UACC-62 | MDA-MB-435 | HOP-92 | SNB-19 | T47D | ACHN | SNB-75 | COLO 205 | SF-295 | CAKI-1 | SW-620 | NCI-H460 | MDA-MB-468 | RPMI-8226 | HL-60(TB) | HCT-116 | PC-3 | SK-MEL-2 | LOX IMVI | NCI-H226 | HT-29 | SF-268 | SF-539 | U-251 | NCI-H322M | A498 | OVCAR-8 | IGROV-1 | OVCAR-5 | SK-MEL-28
